Assay results from ChEMBL document CHEMBL5649170, “Sustained microglial depletion with CSF1R inhibitor impairs parenchymal plaque development in an Alzheimer's disease model” (Nat Commun, 2019).

Tests used:
Mus musculus [1] = assay: Antialzheimer activity in 5XFAD mouse assessed as number of Iba positive cells per FOV in microglia at 1200 ppm administered as rodent chow for 3 days by DAPI staining based immunolabeling analysis (reference value: 119 to 154); format: functional; conditions: route po, time 3 day
[2] = molecular target: Tyrosine-protein kinase Blk (Homo sapiens, UniProt P51451); assay: Inhibition of BLK (unknown origin)
Tyrosine-protein kinase Blk, sequence (P51451 whole entry): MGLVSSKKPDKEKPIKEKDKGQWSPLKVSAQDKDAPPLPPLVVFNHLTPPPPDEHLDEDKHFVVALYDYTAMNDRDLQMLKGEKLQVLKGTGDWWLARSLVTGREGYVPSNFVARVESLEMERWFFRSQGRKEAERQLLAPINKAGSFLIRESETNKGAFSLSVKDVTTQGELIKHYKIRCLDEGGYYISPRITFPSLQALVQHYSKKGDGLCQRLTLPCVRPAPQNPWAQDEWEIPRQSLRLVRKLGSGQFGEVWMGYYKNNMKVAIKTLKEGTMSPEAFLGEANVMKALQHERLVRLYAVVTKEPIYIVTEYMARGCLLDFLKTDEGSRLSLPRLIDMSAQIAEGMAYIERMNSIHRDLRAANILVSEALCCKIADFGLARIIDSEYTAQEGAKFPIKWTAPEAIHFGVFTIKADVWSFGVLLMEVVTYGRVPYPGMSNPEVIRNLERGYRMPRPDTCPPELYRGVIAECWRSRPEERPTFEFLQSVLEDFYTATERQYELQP

[3] = Prevention of St8sia5 gene downregulation in 5XFAD mouse hippocampus assessed as percent change in Reads Per kilo base per Million mapped reads at 1200 ppm administered as rodent chow starting from 1.5 months and measured after 7 months by RNA-Seq analysis (reference value: 42.024 to 86.833 %); format: functional; conditions: route po, time 5.5 months, 4015 h
[4] = Effect on Cst7 gene expression in wild type mouse cortex at 1200 ppm administered as rodent chow starting from 1.5 months and measured after 7 months by RNA-Seq analysis (reference value: 0.102 to 0.891 RPKM); format: functional; conditions: route po, time 5.5 months, 4015 h
[5] = molecular target: Calcium/calmodulin-dependent protein kinase type 1 (Homo sapiens, UniProt Q14012); assay: Inhibition of CAMK1 (unknown origin)
Calcium/calmodulin-dependent protein kinase type 1, sequence (Q14012 whole entry): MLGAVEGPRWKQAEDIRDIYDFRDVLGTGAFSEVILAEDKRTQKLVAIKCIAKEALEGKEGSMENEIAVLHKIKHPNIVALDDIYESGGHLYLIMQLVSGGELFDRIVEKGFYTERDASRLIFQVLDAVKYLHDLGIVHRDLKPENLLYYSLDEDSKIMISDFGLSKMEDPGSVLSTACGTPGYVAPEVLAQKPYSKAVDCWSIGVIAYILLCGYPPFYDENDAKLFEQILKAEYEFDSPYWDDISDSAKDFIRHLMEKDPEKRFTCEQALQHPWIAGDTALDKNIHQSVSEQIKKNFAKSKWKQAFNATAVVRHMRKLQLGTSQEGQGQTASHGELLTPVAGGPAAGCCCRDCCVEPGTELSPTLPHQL

[6] = Prevention of Nos1ap gene downregulation in 5XFAD mouse hippocampus assessed as percent change in Reads Per kilo base per Million mapped reads at 1200 ppm administered as rodent chow starting from 1.5 months and measured after 7 months by RNA-Seq analysis (reference value: 58.209 to 93.063 %); format: functional; conditions: route po, time 5.5 months, 4015 h
[7] = molecular target: Cyclin-dependent kinase 5/CDK5 activator 1 (Homo sapiens, UniProt Q00535); assay: Inhibition of CDK5_p25 (unknown origin); format: protein-complex assay
Cyclin-dependent kinase 5/CDK5 activator 1, sequence (Q00535 whole entry): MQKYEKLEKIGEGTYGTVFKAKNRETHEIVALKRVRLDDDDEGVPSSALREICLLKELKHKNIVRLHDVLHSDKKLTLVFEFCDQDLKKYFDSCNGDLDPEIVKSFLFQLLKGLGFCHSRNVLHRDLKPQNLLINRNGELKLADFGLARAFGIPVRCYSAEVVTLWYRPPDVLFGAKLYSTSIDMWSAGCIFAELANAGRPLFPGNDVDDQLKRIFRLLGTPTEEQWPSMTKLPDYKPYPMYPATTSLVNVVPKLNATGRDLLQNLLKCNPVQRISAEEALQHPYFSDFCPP
Cyclin-dependent kinase 5/CDK5 activator 1, sequence (Q15078 whole entry, further chain): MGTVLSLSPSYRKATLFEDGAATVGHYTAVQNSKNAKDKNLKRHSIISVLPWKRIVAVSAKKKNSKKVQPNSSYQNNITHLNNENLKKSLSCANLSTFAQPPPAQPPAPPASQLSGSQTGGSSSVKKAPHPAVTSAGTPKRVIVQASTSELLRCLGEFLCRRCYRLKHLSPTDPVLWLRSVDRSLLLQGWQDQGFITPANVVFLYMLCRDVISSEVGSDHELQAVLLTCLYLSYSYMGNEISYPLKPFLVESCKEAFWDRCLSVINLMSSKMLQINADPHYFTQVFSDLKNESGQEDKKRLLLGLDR

[8] = Effect on Siglech gene expression in 5XFAD mouse cortex at 1200 ppm administered as rodent chow starting from 1.5 months and measured after 7 months by RNA-Seq analysis (reference value: 5.048 to 7.930 RPKM); format: functional; conditions: route po, time 5.5 months, 4015 h
[9] = Effect on ccl6 gene expression in wild type mouse thalamus at 1200 ppm administered as rodent chow starting from 1.5 months and measured after 7 months by RNA-Seq analysis (reference value: 0.647 to 1.238 RPKM); format: functional; conditions: route po, time 5.5 months, 4015 h
[10] = Effect on Ctsd gene expression in 5XFAD mouse thalamus at 1200 ppm administered as rodent chow starting from 1.5 months and measured after 7 months by RNA-Seq analysis (reference value: 209.488 to 301.760 RPKM); format: functional; conditions: route po, time 5.5 months, 4015 h
[11] = molecular target: Dual specificity tyrosine-phosphorylation-regulated kinase 1A (Homo sapiens, UniProt Q13627); assay: Inhibition of DYRK1A (unknown origin)
Mus musculus [12] = assay: Antialzheimer activity in 5XFAD mouse assessed as amyloidbeta40 level in detergent insoluble thalamus fraction measured per microgram protein at 1200 ppm administered as rodent chow starting from 1.5 months and measured after 7 months by ELISA (reference value: 57.876 to 502395 pg); format: functional; conditions: route po, time 5.5 months, 4015 h
Outline: (§1)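 PLX5622 at 1200 ppm in chow given to 5xFAD mice from 1.5 months to 4 or 7 months of age; cortex and thalamus homogenized in TPER (detergent-soluble), pellets re-homogenized in 70% formic acid and spun 100,000 g, 1 h, 4 °C (insoluble); protein by Bradford/Lowry; Aβ species measured by Meso Scale electrochemiluminescence immunoassay, normalized to protein; n = 7–8 per group at 7 months.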

[13] = Drug concentration in 5XFAD mouse plasma at 1200 ppm administered as rodent chow for 180 days; format: ADME, cell-free; conditions: route po, time 180 day
Mus musculus [14] = assay: Antialzheimer activity in 5XFAD mouse assessed as amyloidbeta42 level in detergent soluble cortex fraction measured per microgram protein at 1200 ppm administered as rodent chow starting from 1.5 months and measured after 7 months by ELISA (reference value: 0 to 0.239 pg); format: functional; conditions: route po, time 5.5 months, 4015 h; outline: as §1
Mus musculus [15] = assay: Antialzheimer activity in 5XFAD mouse assessed as number of Thio-S positive plaques per FOV in thalamus at 1200 ppm administered as rodent chow starting from 1.5 months and measured after 7 months by Thio-S staining based confocal microscopic analysis (reference value: 97 to 282); format: functional; conditions: route po, time 5.5 months, 4015 h
[16] = Effect on Siglech gene expression in wild type mouse cortex at 1200 ppm administered as rodent chow starting from 1.5 months and measured after 7 months by RNA-Seq analysis (reference value: 3.777 to 4.267 RPKM); format: functional; conditions: route po, time 5.5 months, 4015 h
[17] = Prevention of Rtn4r gene downregulation in 5XFAD mouse hippocampus assessed as percent change in Reads Per kilo base per Million mapped reads at 1200 ppm administered as rodent chow starting from 1.5 months and measured after 7 months by RNA-Seq analysis (reference value: 53.880 to 87.869 %); format: functional; conditions: route po, time 5.5 months, 4015 h
[18] = molecular target: Dual specificity tyrosine-phosphorylation-regulated kinase 3 (Homo sapiens, UniProt O43781); assay: Inhibition of DYRK3 (unknown origin)
Dual specificity tyrosine-phosphorylation-regulated kinase 3, sequence (O43781 whole entry): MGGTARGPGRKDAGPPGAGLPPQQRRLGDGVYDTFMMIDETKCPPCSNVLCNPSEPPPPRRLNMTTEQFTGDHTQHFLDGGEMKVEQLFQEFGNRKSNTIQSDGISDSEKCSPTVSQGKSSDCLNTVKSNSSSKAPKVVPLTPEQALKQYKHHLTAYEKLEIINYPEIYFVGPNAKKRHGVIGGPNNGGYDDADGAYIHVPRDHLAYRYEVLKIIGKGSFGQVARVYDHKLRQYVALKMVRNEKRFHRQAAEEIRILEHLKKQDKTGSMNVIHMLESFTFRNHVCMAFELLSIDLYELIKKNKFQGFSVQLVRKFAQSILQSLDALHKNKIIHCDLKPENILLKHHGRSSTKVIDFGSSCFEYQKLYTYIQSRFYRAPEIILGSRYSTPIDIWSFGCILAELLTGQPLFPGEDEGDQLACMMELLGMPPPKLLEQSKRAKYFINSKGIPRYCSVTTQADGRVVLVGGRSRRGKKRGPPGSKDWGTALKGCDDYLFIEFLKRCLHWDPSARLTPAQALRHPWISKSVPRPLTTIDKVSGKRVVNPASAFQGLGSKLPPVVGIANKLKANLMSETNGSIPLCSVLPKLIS

[19] = molecular target: T1, Macrophage colony-stimulating factor 1 receptor (Mus musculus) (UniProt P09581); assay: In vivo inhibition of CSF1R in wildtype mouse assessed as number of GFAP positive cell per FOV in somatosensory cortex at 1200 ppm administered as rodent chow for 10 to 24 weeks by immunolabelling based confocal microscopic analysis (reference value: 4 to 34); format: functional; conditions: route po, time 10-24 weeks
T1 sequence (whole entry): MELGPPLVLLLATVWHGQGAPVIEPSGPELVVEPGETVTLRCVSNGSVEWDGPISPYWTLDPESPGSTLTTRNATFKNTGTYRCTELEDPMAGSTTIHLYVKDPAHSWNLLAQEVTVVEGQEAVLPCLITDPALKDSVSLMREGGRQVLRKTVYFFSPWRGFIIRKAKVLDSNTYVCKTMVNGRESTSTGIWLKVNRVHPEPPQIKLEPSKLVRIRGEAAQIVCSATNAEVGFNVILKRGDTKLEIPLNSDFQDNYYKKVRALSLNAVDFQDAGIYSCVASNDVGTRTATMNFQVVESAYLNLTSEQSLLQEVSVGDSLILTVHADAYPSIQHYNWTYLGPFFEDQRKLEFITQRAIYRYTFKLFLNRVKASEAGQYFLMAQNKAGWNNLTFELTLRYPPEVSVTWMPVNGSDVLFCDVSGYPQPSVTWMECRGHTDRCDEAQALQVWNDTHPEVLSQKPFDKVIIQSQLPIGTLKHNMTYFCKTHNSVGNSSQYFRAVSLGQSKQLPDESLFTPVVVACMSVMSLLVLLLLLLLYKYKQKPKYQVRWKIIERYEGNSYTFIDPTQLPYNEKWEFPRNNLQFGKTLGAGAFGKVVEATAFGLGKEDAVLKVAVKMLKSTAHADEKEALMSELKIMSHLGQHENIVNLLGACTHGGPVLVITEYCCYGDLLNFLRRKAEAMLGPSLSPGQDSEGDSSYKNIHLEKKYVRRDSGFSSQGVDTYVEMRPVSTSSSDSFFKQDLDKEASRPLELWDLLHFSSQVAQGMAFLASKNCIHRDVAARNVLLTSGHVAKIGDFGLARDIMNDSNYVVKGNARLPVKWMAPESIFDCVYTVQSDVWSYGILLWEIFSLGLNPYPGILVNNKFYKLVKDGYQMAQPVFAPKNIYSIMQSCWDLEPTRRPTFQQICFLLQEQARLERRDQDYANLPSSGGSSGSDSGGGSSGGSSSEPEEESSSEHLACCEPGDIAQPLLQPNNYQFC

COc1ncc(F)cc1CNc1ccc(Cc2c[nH]c3ncc(C)cc23)c(F)n1 [PLX-5622]
Activity (Mus musculus [1]): 1
IC50 [2]: > 1 µM
Activity [3]: 74.641%
Activity [4]: 0 RPKM
IC50 [5]: > 1 µM
Activity [6]: 82.746%
IC50 [7]: > 1 µM
Activity [8]: 0.14 RPKM
Activity [9]: 0 RPKM
Activity [10]: 111.226 RPKM
IC50 [11]: > 1 µM
Activity (Mus musculus [12]): 100.854 pg
concentration at 4320 h [13]: 9090 ng/mL
Activity (Mus musculus [14]): 0 pg
Activity (Mus musculus [15]): 45
Activity [16]: 0 RPKM
Activity [17]: 95.841%
IC50 [18]: > 1 µM
Activity [19]: 5
